Measurements as given in ChEMBL document CHEMBL1770101, “Synthesis, anti-inflammatory activity and COX-1/COX-2 inhibition of novel substituted cyclic imides. Part 1: Molecular docking study” (Eur J Med Chem, 2011).

Key:
[1] = target: T1, Prostaglandin G/H synthase 1 (Ovis aries, UniProt P05979); experiment: Inhibition of ovine COX1 after 5 mins by enzyme immunoassay
T1 sequence (P05979 whole entry): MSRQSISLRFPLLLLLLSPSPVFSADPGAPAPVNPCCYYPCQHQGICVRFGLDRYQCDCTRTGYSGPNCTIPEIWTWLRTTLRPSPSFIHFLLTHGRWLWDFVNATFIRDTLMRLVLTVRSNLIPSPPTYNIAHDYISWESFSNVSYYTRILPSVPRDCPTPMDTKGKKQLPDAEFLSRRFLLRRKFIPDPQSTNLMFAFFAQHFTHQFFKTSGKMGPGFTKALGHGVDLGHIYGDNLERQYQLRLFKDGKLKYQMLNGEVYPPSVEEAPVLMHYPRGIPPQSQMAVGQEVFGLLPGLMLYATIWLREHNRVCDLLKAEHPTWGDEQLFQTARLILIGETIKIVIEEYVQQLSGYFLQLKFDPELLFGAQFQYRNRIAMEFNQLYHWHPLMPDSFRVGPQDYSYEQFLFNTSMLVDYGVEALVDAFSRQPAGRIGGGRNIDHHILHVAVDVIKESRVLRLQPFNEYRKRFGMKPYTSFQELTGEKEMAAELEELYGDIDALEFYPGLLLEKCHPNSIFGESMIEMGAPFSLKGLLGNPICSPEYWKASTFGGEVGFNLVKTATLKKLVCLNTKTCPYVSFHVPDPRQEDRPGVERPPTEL

Rattus norvegicus [2] = experiment: Antiinflammatory activity in Sprague-Dawley rat assessed as inhibition of carrageenan-induced paw edema at 100 mg/kg, ip after 1 hr by plethysmometer; type: functional; conditions: route intraperitoneal
Method in brief: (§1)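 Male Sprague-Dawley rats (250 g), fasted at least 16 h with free access to water, six per group. Test compound given IP at 100 mg/kg as 1 mL suspension in 0.5% methyl cellulose.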

Rattus norvegicus [3] = experiment: Antiinflammatory activity in Sprague-Dawley rat assessed as inhibition of carrageenan-induced paw edema at 100 mg/kg, ip after 2 hrs by plethysmometer; type: functional; conditions: route intraperitoneal; method in brief: as §1
Rattus norvegicus [4] = experiment: Antiinflammatory activity in ip dosed Sprague-Dawley rat assessed as inhibition of carrageenan-induced paw edema after 2 hrs by plethysmometer; type: functional
Method in brief: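 Male Sprague-Dawley rats (250 g), fasted at least 16 h with water available, six per group. Compounds dosed IP as 1 mL suspension in 0.5% methyl cellulose. Paw volume measured by water displacement plethysmometer before and after treatment. % inhibition = (1 − D/C) × 100 versus controls.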

| Structure (SMILES) | IC50 [1] | inhibition in vivo at 100 mg/kg (Rattus norvegicus [2]) | inhibition in vivo at 100 mg/kg (Rattus norvegicus [3]) | ED50 (Rattus norvegicus [4]) |
| --- | --- | --- | --- | --- |
| O=C1[C@H]2CC=CC[C@H]2C(=O)N1c1cc(Cl)c(Cl)c(Cl)c1 | > 100 µM |  |  |  |
| COc1cc(N2C(=O)c3ccc([N+](=O)[O-])cc3C2=O)cc(OC)c1OC | 40 µM | 87% | 94% | 105 mg/kg |
| COc1cc(-n2c(=O)c3ccccc3c3ccccc3c2=O)cc(OC)c1OC | > 100 µM | 86% | 84% | 120 mg/kg |
| O=C1c2ccc([N+](=O)[O-])cc2C(=O)N1c1cc(Cl)c(Cl)c(Cl)c1 | 36.1 µM | 79% | 79% | 122 mg/kg |
| Cc1ccc2c(c1)C(=O)N(c1cc(Cl)c(Cl)c(Cl)c1)C2=O | > 100 µM | 36% | 65% | 183 mg/kg |
| COc1cc(N2C(=O)c3cc(Cl)c(Cl)cc3C2=O)cc(OC)c1OC | > 100 µM | 59% | 80% | 186 mg/kg |
| COc1cc(N2C(=O)c3ccccc3C2=O)cc(OC)c1OC | > 100 µM | 43% | 67% | 185 mg/kg |
| O=C1c2c(Br)c(Br)c(Br)c(Br)c2C(=O)N1c1cc(Cl)c(Cl)c(Cl)c1 | > 100 µM |  |  |  |
| O=C1c2cc(Cl)c(Cl)cc2C(=O)N1c1cc(Cl)c(Cl)c(Cl)c1 | > 100 µM | 75% | 65% | 187 mg/kg |
| COc1cc(N2C(=O)c3cccc4cccc(c34)C2=O)cc(OC)c1OC | > 100 µM | 86% | 91% | 117 mg/kg |
| COc1cc(N2C(=O)c3c(Br)c(Br)c(Br)c(Br)c3C2=O)cc(OC)c1OC | > 100 µM | 42% | 55% | 213 mg/kg |
| O=C1c2ccccc2C(=O)N1c1cc(Cl)c(Cl)c(Cl)c1 | > 100 µM | 49% | 70% | 172 mg/kg |
| CC(C)(C)c1ccc2c(c1)C(=O)N(c1cc(Cl)c(Cl)c(Cl)c1)C2=O | > 100 µM | 35% | 60% | 195 mg/kg |
| O=C1CCC(=O)N1c1cc(Cl)c(Cl)c(Cl)c1 | > 100 µM | 30% | 33% |  |
| COc1cc(N2C(=O)c3ccc(C(C)(C)C)cc3C2=O)cc(OC)c1OC | > 100 µM | 60% | 89% | 146 mg/kg |
| COc1cc(N2C(=O)CCC2=O)cc(OC)c1OC | > 100 µM | 20% | 40% |  |
| COc1cc(N2C(=O)[C@H]3CC=CC[C@H]3C2=O)cc(OC)c1OC | > 100 µM |  |  |  |
| COc1cc(N2C(=O)c3c(Cl)c(Cl)c(Cl)c(Cl)c3C2=O)cc(OC)c1OC | > 100 µM |  | 53% | 212 mg/kg |
| O=C1c2cccc3cccc(c23)C(=O)N1c1cc(Cl)c(Cl)c(Cl)c1 | > 100 µM | 79% | 88% | 115 mg/kg |
| COc1cc(N2C(=O)c3nccnc3C2=O)cc(OC)c1OC | > 100 µM | 72% | 84% | 123 mg/kg |
| O=C1c2nccnc2C(=O)N1c1cc(Cl)c(Cl)c(Cl)c1 | > 100 µM | 47% | 73% | 175 mg/kg |
| O=C(O)Cc1ccccc1Nc1c(Cl)cccc1Cl [DICLOFENAC] |  | 88% | 89% | 114 mg/kg |
| COc1cc(N2C(=O)C3C(C2=O)C2(Cl)C(Cl)=C(Cl)C3(Cl)C2(Cl)Cl)cc(OC)c1OC (stereo not drawn) | > 100 µM | 36% | 34% |  |
| COc1cc(N2C(=O)c3ccc(C)cc3C2=O)cc(OC)c1OC | > 100 µM | 84% | 94% | 107 mg/kg |
| O=C1c2c(Cl)c(Cl)c(Cl)c(Cl)c2C(=O)N1c1cc(Cl)c(Cl)c(Cl)c1 | > 100 µM | 44% | 45% | 229 mg/kg |
| O=C1C2C(C(=O)N1c1cc(Cl)c(Cl)c(Cl)c1)C1(Cl)C(Cl)=C(Cl)C2(Cl)C1(Cl)Cl (stereo not drawn) | > 100 µM | 23% | 37% |  |
| O=c1c2ccccc2c2ccccc2c(=O)n1-c1cc(Cl)c(Cl)c(Cl)c1 | > 100 µM | 75% | 72% | 150 mg/kg |
